Consider 1 compound from publication PMC8458982 (The Journal of Biological Chemistry, 2021).

One data set relates to mTRPC6 mutant ^mY657W. Nature of the data set: whole-cell patch-clamp, mTRPC6 mutant Y657W. The class given is cell-based, mouse. To be noted: ^mY657W (S1 pocket). A digest of the protocol: (§1)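 Transiently transfected HEK293 cells expressing mouse or human TRPC6 WT, or sequence-verified mouse point mutants, recorded 24–48 h post-transfection. Conventional whole-cell clamp at −60 mV and 23 °C, gap-free; test compound applied by Y-tube. Pipette: CsCl/HEPES/BAPTA, 400 nM free Ca2+, pH 7.2. Bath: NaCl-based, 2 mM CaCl2, pH 7.4. EC50 from Hill fit of concentration–current data. Mutant screen used current ratios (10/5 μM or 3/1 μM). At least 3 transfection batches.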
On the technique in general: The patch-clamp technique gives a direct electrical read-out from membranes.

The next data set deals with mTRPC6 mutant ^mF490W. Briefly: whole-cell patch-clamp, mTRPC6 mutant F490W. As to conditions: ^mF490W (S1 pocket). The data set is classed as cell-based, mouse. In short, it runs like this:
as §1

In a further data set the target is mTRPC6 mutant ^mK697R (Mus musculus, UniProt Q61143, K697R). Briefly: whole-cell patch-clamp, mTRPC6 mutant K697R. The class given is cell-based. In short, it runs like this:
as §1

Another data set deals with mTRPC6 mutant ^mF678W (Mus musculus, UniProt Q61143, F678W). Briefly: whole-cell patch-clamp, mTRPC6 mutant F678W. The class given is cell-based. To be noted: saturated agonist. In short, it runs like this: as §1
The target in a further data set is hTRPC6 mutant ^hN702Q (Homo sapiens, UniProt Q9Y210, N702Q). Nature of the data set: whole-cell patch-clamp, hTRPC6 mutant N702Q. The class given is cell-based.
In another data set the target is hTRPC6 mutant ^hE672C (Homo sapiens, UniProt Q9Y210, E672C). Briefly: whole-cell patch-clamp, hTRPC6 mutant E672C. The data set is classed as cell-based.
The target in another data set is T1, mouse TRPC6 (mTRPC6-WT) (Mus musculus, UniProt Q61143).
T1 sequence (Q61143 1-930): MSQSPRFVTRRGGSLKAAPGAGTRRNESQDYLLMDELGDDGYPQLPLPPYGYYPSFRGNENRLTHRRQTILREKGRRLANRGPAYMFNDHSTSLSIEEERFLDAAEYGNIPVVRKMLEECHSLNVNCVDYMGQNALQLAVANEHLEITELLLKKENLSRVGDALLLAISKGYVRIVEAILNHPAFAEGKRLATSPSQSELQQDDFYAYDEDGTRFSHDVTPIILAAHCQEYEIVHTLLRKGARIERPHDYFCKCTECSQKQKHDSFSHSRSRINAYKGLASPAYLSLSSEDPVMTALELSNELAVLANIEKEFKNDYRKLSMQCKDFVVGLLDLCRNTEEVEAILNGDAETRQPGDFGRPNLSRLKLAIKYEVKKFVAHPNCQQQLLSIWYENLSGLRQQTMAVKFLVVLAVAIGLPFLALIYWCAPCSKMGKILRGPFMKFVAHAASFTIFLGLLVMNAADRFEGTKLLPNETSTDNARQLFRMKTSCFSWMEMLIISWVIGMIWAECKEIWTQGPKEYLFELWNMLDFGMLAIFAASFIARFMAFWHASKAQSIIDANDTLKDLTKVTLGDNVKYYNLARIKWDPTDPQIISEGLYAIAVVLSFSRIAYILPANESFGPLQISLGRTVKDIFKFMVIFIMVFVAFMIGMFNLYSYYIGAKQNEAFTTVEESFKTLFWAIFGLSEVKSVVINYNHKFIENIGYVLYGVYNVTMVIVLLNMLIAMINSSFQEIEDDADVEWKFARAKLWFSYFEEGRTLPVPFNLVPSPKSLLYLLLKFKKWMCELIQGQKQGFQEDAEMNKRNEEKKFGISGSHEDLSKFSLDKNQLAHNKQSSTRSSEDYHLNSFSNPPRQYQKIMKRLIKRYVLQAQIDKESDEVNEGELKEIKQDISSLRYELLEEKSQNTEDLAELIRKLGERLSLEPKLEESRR
Nature of the data set: whole-cell patch-clamp, mTRPC6-WT expressed in HEK293 cells. The data set is classed as cell-based. In short, it runs like this:
as §1

In a further data set the target is T2, TRPC6 (Mus musculus, UniProt Q61143).
T2 sequence (Q61143 1-930): T1 sequence (Q61143 1-930)
Nature of the data set: macro-patch recordings in outside-out and inside-out configurations. The class given is cell-based. A digest of the protocol: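 Excised outside-out or inside-out patches (macro-patch or single-channel) from transfected HEK293 cells, 24–48 h post-transfection, 23 °C. Polished borosilicate pipettes of 8–12 MΩ; holding potential −60 mV. Same solutions as whole-cell recordings (CsCl-based internal, 400 nM free Ca2+, pH 7.2; NaCl-based external, pH 7.4). Sampled at 50 kHz, 2 kHz filter, low-pass 300 Hz; unitary current and conductance measured.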

In the next data set the target is mTRPC6 mutant ^mW679F (Mus musculus, UniProt Q61143, W679F). Briefly: whole-cell patch-clamp, mTRPC6 mutant W679F. The class given is cell-based. As to conditions: saturated agonist. A digest of the protocol: as §1
The next data set has as its target mTRPC6 mutant ^mV709A (Mus musculus, UniProt Q61143, V709A). Nature of the data set: whole-cell patch-clamp, mTRPC6 mutant V709A. The data set is classed as cell-based. In short, it runs like this:
as §1

A further data set deals with mTRPC6 mutant ^mY704W (Mus musculus, UniProt Q61143, Y704W). Nature of the data set: whole-cell patch-clamp, mTRPC6 mutant Y704W. The class given is cell-based. A digest of the protocol: as §1

Structures are written as SMILES. Values joined by “and” are separate entries in the source; they are usually repeats but may differ in a detail not shown here. Equal entries are not always repeated.

mTRPC6 mutant ^mY704W, sequence (Q61143 whole entry Y704W): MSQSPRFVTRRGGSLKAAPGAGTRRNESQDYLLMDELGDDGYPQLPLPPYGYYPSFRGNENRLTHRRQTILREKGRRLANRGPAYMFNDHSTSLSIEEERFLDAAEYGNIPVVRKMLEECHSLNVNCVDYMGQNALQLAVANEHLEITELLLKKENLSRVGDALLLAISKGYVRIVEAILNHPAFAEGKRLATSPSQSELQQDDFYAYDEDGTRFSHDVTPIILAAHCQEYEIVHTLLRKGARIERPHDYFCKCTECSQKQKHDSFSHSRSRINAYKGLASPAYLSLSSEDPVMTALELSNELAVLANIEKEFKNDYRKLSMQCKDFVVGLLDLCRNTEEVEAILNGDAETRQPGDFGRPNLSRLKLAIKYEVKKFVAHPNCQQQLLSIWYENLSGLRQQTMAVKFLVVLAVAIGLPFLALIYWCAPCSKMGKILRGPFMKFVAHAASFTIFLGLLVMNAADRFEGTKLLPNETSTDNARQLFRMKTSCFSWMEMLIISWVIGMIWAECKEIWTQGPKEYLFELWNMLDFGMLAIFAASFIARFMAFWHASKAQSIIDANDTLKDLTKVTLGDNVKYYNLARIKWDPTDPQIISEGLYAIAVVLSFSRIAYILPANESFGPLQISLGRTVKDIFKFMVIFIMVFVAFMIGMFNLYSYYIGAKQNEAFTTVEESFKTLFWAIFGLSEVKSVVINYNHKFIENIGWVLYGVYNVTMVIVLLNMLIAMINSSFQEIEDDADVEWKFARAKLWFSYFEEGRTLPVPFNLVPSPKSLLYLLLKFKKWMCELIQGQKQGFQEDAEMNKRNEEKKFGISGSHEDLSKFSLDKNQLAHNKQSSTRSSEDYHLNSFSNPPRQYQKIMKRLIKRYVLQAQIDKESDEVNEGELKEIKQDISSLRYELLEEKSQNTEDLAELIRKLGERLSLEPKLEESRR
mTRPC6 mutant ^mK697R, sequence (Q61143 whole entry K697R): as the sequence (Q61143 whole entry Y704W) above, with K697R, W704Y counted along it
mTRPC6 mutant ^mF678W, sequence (Q61143 whole entry F678W): as the sequence (Q61143 whole entry Y704W) above, with F678W, W704Y counted along it
hTRPC6 mutant ^hE672C, sequence (Q9Y210 whole entry E672C): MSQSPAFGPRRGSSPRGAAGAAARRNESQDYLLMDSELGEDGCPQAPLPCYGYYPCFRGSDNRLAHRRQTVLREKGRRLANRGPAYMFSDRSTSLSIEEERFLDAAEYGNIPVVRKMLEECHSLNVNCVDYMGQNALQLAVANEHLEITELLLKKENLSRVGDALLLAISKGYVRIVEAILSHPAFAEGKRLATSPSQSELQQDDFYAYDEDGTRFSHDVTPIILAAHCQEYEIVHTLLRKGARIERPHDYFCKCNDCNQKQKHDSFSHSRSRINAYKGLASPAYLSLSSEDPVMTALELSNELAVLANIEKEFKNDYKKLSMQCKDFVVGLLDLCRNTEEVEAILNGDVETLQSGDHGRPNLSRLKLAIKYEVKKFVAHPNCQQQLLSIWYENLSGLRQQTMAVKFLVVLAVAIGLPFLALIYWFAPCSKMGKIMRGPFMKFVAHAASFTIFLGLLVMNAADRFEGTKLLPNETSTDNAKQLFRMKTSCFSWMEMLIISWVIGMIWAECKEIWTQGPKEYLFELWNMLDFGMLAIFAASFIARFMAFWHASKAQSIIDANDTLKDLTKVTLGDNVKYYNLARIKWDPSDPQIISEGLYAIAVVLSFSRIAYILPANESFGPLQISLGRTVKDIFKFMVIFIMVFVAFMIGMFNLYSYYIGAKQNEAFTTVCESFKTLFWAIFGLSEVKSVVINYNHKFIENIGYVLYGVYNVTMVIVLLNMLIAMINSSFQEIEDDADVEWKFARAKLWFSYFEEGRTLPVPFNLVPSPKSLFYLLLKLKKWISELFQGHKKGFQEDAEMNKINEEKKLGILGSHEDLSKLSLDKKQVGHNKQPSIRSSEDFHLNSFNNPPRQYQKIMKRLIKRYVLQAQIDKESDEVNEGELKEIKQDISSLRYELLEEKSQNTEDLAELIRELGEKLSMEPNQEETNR
mTRPC6 mutant ^mW679F, sequence (Q61143 whole entry W679F): as the sequence (Q61143 whole entry Y704W) above, with W679F, W704Y counted along it
mTRPC6 mutant ^mV709A, sequence (Q61143 whole entry V709A): as the sequence (Q61143 whole entry Y704W) above, with W704Y, V709A counted along it
hTRPC6 mutant ^hN702Q, sequence (Q9Y210 whole entry N702Q): as the sequence (Q9Y210 whole entry E672C) above, with C672E, N702Q counted along it

In the case of `CCOC(=O)N1CCC(c2cc(O)n3nc(C)c(-c4ccc(F)cc4)c3n2)CC1` [M085, Ethyl 4-(3-(4-fluorophenyl)-7-hydroxy-2-methylpyrazolo[1,5-a]pyrimidin-5-yl)piperidine-1-carboxylate], the “ratio of M085 activation current I10 μM/I5 μM” value with mTRPC6 mutant ^mY657W was 1.68 ± 0.24; in the data set with mTRPC6 mutant ^mF490W, 1.91 ± 0.12; on mouse TRPC6 (mTRPC6-WT) (mTRPC6-WT) it was 1.65 ± 0.21. Besides, the EC50 (in general, the concentration giving half of the maximal effect) at mTRPC6 mutant ^mK697R was 14.1 ± 1.95 µM; on hTRPC6 mutant ^hN702Q, 54.5 ± 6.53 µM; at hTRPC6 mutant ^hE672C, 50.2 ± 6.65 µM; at mouse TRPC6 (mTRPC6-WT) (EC50 of channel activation, mTRPC6-WT, whole-cell, −60 mV, Hill fit) it was ~5 µM and 3.8 µM; at mTRPC6 mutant ^mV709A, 6.95 ± 2.13 µM; at mTRPC6 mutant ^mY704W, 26.7 ± 4.04 µM. For the same compound, the “Imax (maximal current density)” value was determined as 25.58 ± 1.86 pA/pF at mTRPC6 mutant ^mK697R (^mK697R, 100 μM agonist); 75.11 ± 14.20 pA/pF on mouse TRPC6 (mTRPC6-WT) (mTRPC6-WT, 30 μM M085 (saturated)); 3.27 ± 1.12 pA/pF at mTRPC6 mutant ^mY704W (^mY704W, 100 μM agonist). The “agonist-induced current (channel function)” value at mTRPC6 mutant ^mF678W and at mTRPC6 mutant ^mW679F was “complete loss of function” in each case. The “effect of DTNB on agonist-mediated activation” value at mouse TRPC6 (mTRPC6-WT) (mTRPC6-WT, DTNB covalent modification) is “no effect”. The saturation concentration result at mouse TRPC6 (mTRPC6-WT) (mTRPC6 activation) is reported as “approximately 10 μM”. Further, at TRPC6 (100 μM agonist, inside-out macro-patch), the “current in inside-out configuration” value is recorded as “no currents were recorded”. Also, at TRPC6 (100 μM agonist, outside-out macro-patch), the “current in outside-out configuration” value is reported as “could be recorded”. Moreover, the cell membrane permeability result on TRPC6 (implied from inside-out/outside-out recordings) is “relatively low”.
